Bioassay records as filed in PubChem.
Rows were chosen to be rich in hits. Some 12% of all compounds tested hit in one or more screens of this group.
Autophagy mod: autophagy modulation, high-content screen. MEF GFP-LC3 puncta imaging; test concentration mostly 10 µM. calls only at 10 µM (by protocol). actives 0.98% (n = 190,000);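 active = percentage of spot-positive cells more than 3 SD above its plate mean, without a fluorescence outlier flag or 80% toxicity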
MT stabilizer: stabilizes microtubules in HeLa cells; AID 2205; % tubulin-high responders, % at 10 µM; HeLa tubulin immunostaining HCS, 24 h; share of cells brighter than vehicle mean+2SD; actives 0.83% (n = 200,000);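 active = plate Z-score above 3 for both tubulin-high and condensed-nucleus cell shares, with cell loss under 80%, at 10 µM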;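 note: anti alpha tubulin signal scored within the nucleus-defined area of each cell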
bCat nuc transl: modulators of beta-catenin nuclear translocation; nuclear translocation activity, % at 5 µM; HeLa beta-catenin nuclear translocation, immunofluorescence imaging; AID 1665; actives 0.3% (n = 190,000);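 active = nuclear translocation activity above 50% at 5 µM, with a well cell count of 50 or more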;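 note: per-cell ratio of nuclear to cytoplasmic median beta-catenin stain intensity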
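System: HeLa cells, endogenous beta-catenin; compound dosing: 5 µM primary single dose, 0.1% DMSO, 0.02–20 µM confirmation series; incubation: 24 h compound exposure at 37°C, 5% CO2; signal: beta-catenin immunofluorescence imaging with DAPI; evaluation: % activation, nuclear-to-cytoplasmic median beta-catenin signal ratio per cell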
Dynein transport: dynein cargo transport inhibition. 3617.4 mouse cells, GR-EGFP nuclear translocation imaging; test concentration mostly 20 µM; stimulated with dexamethasone, 1 µM; stronger effect = lower value. z-score, hits read low. actives 0.47% (n = 220,000);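 active = plate z-score of nuclear minus cytoplasmic receptor signal below a set negative limit, without overly bright fluorescence or cell loss, cut at about -3.5 in these data, passing the limit was not always enough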;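 note: z-score of nuclear minus cytoplasmic ring GR-EGFP intensity difference per well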
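Buffer or medium: tet-free, stripped-serum medium; Also added: dexamethasone, 1.0 µM final; Technique: high-content fluorescence imaging after fixation; Times: 48 h induction, 1 h compound, 30 min dex at 37 °C; Read-out: per-cell GR-EGFP intensity, nucleus versus surrounding cytoplasmic ring, well-averaged.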
Lmaj promast: inhibitors of Leishmania major promastigote growth; Leishmania major promastigotes, resazurin fluorescence viability; inhibition, % at 10 µM; actives 9% (n = 200,000); AID 1063; in the data active = inhibition above about 50%;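 note: promastigotes grown with compound for 44 hours at 28 °C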
CHOP inhibitor: blocks CHOP induction under ER stress; CHO-K1 CHOP-promoter luciferase, tunicamycin-induced, 15-18 h; actives 3.8% (n = 220,000); inhibition, % at 10 µM;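 active = compounds that reduced the stress-induced luciferase reporter signal by more than about 70% of percent inhibition, limit read from the data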
Hits are given with their value; n = inactive; x = no result given; + = active, no number.

SMILES	Autophagy mod	MT stabilizer	bCat nuc transl	Dynein transport	Lmaj promast	CHOP inhibitor
COc1ccc(OC)c(NC(=O)CCCN2C(=S)NC(C)(C)CC2C)c1 (centres undefined)	n	n	n	n	70	n
O=C(COC(=O)c1cccc(S(=O)(=O)N2CCc3ccccc32)c1)NCc1ccco1	n	n	n	n	n	n
COC(=O)CSc1nnc(CNS(=O)(=O)c2ccc(Cl)cc2)n1C	n	n	n	n	n	n
COc1ccc(C(C)=O)cc1COc1ccc(F)cc1	n	n	n	n	n	n
Cc1cc(C)cc(OCC(=O)NCC2CCCO2)c1 (centres undefined)	n	n	n	n	n	73
O=C1N(Nc2ccccc2)C(c2ccc(Br)cc2)C12CCCCC2 (centres undefined)	n	n	x	n	n	73
Cn1cc(CN2CCN(CCO)CC2)c(-c2ccc(Oc3ccccc3)cc2)n1	n	n	n	n	51.0	n
CSC1=NCCN1C(=O)C12CC3CC(CC(C3)C1)C2	n	n	n	n	51	n
O=C1c2ccccc2C(=O)N1CCSc1ncn[nH]1	n	n	n	n	n	n
O=C(N1CCN(c2ccccn2)CC1)N1c2ccccc2Sc2ccccc21	n	30.9	n	n	n	x
COc1cccc(-c2cc(C(F)(F)F)n3nc(C(=O)N4CCCCC4c4cccnc4)cc3n2)c1 (centres undefined)	n	n	x	n	89	n
CCOC(=O)c1sc(NC(=O)CCCCCN2C(=O)c3cccc4cccc(c34)C2=O)nc1C	n	n	x	n	n	72
Cc1ccc(N/C(N)=N/c2nc(CSc3nnc(C)s3)cc(=O)[nH]2)c(C)c1	n	12.5	n	n	n	n
O=C(c1ccccc1)C1CN(Cc2ccccc2)CCC1(O)c1ccccc1 (centres undefined)	n	n	n	n	62	n
COc1cccc(NC(=O)Nc2ccc3c(c2)N(C)C(=O)CS3)c1	n	n	n	n	59	n
COc1ccccc1NC(=O)CSc1nc2ncccc2[nH]1	n	n	n	n	n	n
CC1CN=C(N(C(=S)Nc2ccccc2)c2cccc(C(F)(F)F)c2)S1 (centres undefined)	x	x	n	n	x	n
CCOC(=O)c1[nH]c(C)c(C(=O)OCC(=O)N2CCc3ccccc32)c1C	n	n	n	n	n	n
CCOc1cc(CO)cc(Br)c1OCC(=O)O	n	n	x	n	n	x
CCOC(=O)CSc1ccc2ccccc2n1	n	n	n	n	n	n
CCNC(=S)N/N=C(\C)c1cc2ccccc2o1	n	n	n	n	n	n
Cc1ccc(N(CC(=O)N/N=C/c2cc(C)n(-c3ccccc3C)c2C)S(C)(=O)=O)cc1	n	n	n	n	n	n
O=C(CCNC(=O)c1ccc(Cl)cc1)Nc1c(F)c(F)cc(F)c1F	n	n	n	n	n	n
Cc1ccc(CCN=c2c([N+](=O)[O-])nn(-c3ccccc3)n2O)cc1	n	n	n	n	n	n
COc1cccc(S(=O)(=O)NCc2ccc(C(=O)Nc3ccc(Cl)cc3)cc2)c1	n	n	n	n	n	n
SMILES	Autophagy mod	MT stabilizer	bCat nuc transl	Dynein transport	Lmaj promast	CHOP inhibitor
COC(=O)c1cn(CCOc2ccccc2)c2ccccc12	+	n	n	n	n	n
CCCCn1c(N)nc2ccccc21	n	n	x	n	n	n
O=C(O)CCn1cc(C(=O)O)c(-c2ccccc2)n1	x	x	n	n	x	n
COc1ccccc1Oc1ccc(S(=O)(=O)NCc2ccccn2)cc1	n	n	x	n	52	n
COc1cccc(-c2cc(C(=O)Nc3cccnc3)no2)c1	n	n	111	n	n	n
Cc1ccc(-c2cn(-c3ccccc3)c(SCC(=O)NC3CCS(=O)(=O)C3)n2)cc1C (centres undefined)	n	n	x	n	85.5	n
COc1ccc(N(C)S(=O)(=O)c2cccc(C(=O)Nc3cc(OC)ccc3OC)c2)cc1	n	n	n	n	82	n
Cc1cc(N/N=C/c2ccncc2)c([N+](=O)[O-])cc1[N+](=O)[O-]	x	x	n	n	x	n
Cc1cc2oc(=O)cc(CN3CCOCC3)c2cc1C	n	n	n	n	n	n
O=C(NC1CCCCC1)N1CCSC1=Nc1ccccc1	n	n	n	n	n	89
